{"data": "Experimental data of several laboratories", "CDK1 with cyclin B": "Cyclin-dependent kinase 1, with cyclin B (CDK1, Homo sapiens, UniProt P06493)", "FAP": "Prolyl endopeptidase FAP (FAP, Homo sapiens, UniProt Q12884)", "note": "Compare with care: the assays were run in different laboratories."}
{"Structure (SMILES)": "Cn1cc(-c2cccc(N3CCc4c(sc5c4CC(C)(C)C5)C3=O)c2CO)cc(Nc2ccncn2)c1=O", "target": "Cyclin-dependent kinase 9, with cyclin K (CDK9, Homo sapiens, UniProt P50750)", "observed": "enzyme activity", "mode": "inhibitor", "tested at": "1 µM", "inhibition": "11%"}
{"Structure (SMILES)": "Cc1ncc(C)n2nc(/C=C/c3nc(N4CCCC4)cc(N4CCOCC4)n3)nc12", "target": "C-X-C chemokine receptor type 4 (CXCR4, Homo sapiens, UniProt P61073)", "observed": "cell-free assay", "tested at": "10 µM", "inhibition": "-8%"}
{"Structure (SMILES)": "COc1ccc(S(=O)(=O)N(CC(=O)NO)CC(C)C)cc1", "target": "Stromelysin-2 (Homo sapiens, UniProt P09238)", "observed": "enzyme activity", "mode": "inhibitor", "tested at": "1 µM", "inhibition": "63%"}
{"Structure (SMILES)": "C#Cc1n[nH]c2c(-c3cn(C(C)c4ccccn4)c(=O)[nH]c3=O)cc(F)cc12 (stereo not drawn)", "target": "CDK1 with cyclin B", "observed": "enzyme activity", "mode": "inhibitor", "tested at": "1 µM", "inhibition": "6.8%"}
{"Structure (SMILES)": "Cn1cc(-c2cc(F)cc(N3CCn4c(cc5c4CCCC5)C3=O)c2CO)cc(Nc2ccc(N3CCN(C4COC4)CC3)cn2)c1=O", "target": "CDK1 with cyclin B", "observed": "enzyme activity", "mode": "inhibitor", "tested at": "0.1 µM", "inhibition": "8%"}
{"Structure (SMILES)": "N#C[C@@H]1CC(F)(F)CN1C(=O)CNC(=O)c1ccnc2ccccc12", "target": "FAP", "observed": "enzyme activity", "mode": "inhibitor", "tested at": "1 nM", "inhibition": "1%"}
{"Structure (SMILES)": "C=CCn1c2cc(OC(=O)CCCCN3CCN(Cc4cccc(Cl)c4)CC3)ccc2c2ccnc(C)c21", "target": "Acetylcholinesterase (ACHE, Homo sapiens, UniProt P22303)", "observed": "enzyme activity", "mode": "inhibitor", "method": "Ellman", "tested at": "1 µM", "inhibition": "48.1%"}
{"Structure (SMILES)": "C#Cc1n[nH]c2c(-c3cn([C@@H](C)c4ccccc4)c(=O)[nH]c3=O)cc(F)cc12", "target": "Proto-oncogene tyrosine-protein kinase Src (SRC, Homo sapiens, UniProt P12931)", "observed": "enzyme activity", "mode": "inhibitor", "tested at": "0.1 µM", "inhibition": "8.4%"}
{"Structure (SMILES)": "N=C(N)c1ccc2cc(OC(=O)c3ccc(N=C(N)N)cc3)ccc2c1", "target": "FAP", "observed": "enzyme activity", "mode": "inhibitor", "tested at": "10 µM", "inhibition": "25%"}
